Experimental data as given in the RNAGym collection of RNA variant scans (doi:10.1101/gad.245936.114).
Variants at the floor of the assay were thinned out.

B1: tRNA (parent)
chain: CUCUCGGUAGCCAAGUUGGUUUAAGGCGCAAGACUUUAAUUUAUCACUACGAAAUCUUGAGAUCGGGCGUUCGACUCGCCCCCGGGAGAUUUUUUCCUCGAGCAA

Variants of: B1
Assay: nonsense suppression (GFP-seq) (ratio to wild type); higher = more function; SUP4oc tRNA, yeast GFP reporter sort-seq
Method in brief: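 Nonsense suppression (GFPSEQ) is the median GFP/RFP ratio of each sorting bin, weighted by the variant's estimated share of cells in that bin and expressed relative to the unmutated parent tRNA. Yeast strains carried genome-integrated variants of an ochre-suppressor tRNA from a library with ~3% random mutations, plus a galactose-driven GFP ochre reporter and RFP, and were grown in raffinose/galactose medium containing 80 mg/L adenine. Cells were sorted into GFP/RFP bins, each bin was Illumina-sequenced (phred ≥30), and variants were kept only with ≥100 reads and ≥30 cells.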

Going from C34U G61A to G18U C83A, the nonsense suppression falls from 0.0297 to at most 0.026.

First: A9C G61C
Second: C75A C79U
The nonsense suppression of the first is lower: 0.791 for the first, 1.21 for the second.

Compared with C11G C29G G61U, G73A is higher in nonsense suppression: at most 0.026 for the first, 1.12 for the second.

C34G A74U and G15U C29U cannot be ordered by nonsense suppression: at most 0.026 for the first, at most 0.026 for the second.

Compared with G78A G84U, U4G A23U A24C A33U G67A G84C A87G G88C is lower in nonsense suppression: 0.0325 for the first, at most 0.026 for the second.

G7A U20G C34U U57C C64A C79U G88C and C5A U76C G86C cannot be ordered by nonsense suppression: at most 0.026 for the first, at most 0.026 for the second.

Compared with G6C G15A, U21G C75A is higher in nonsense suppression: at most 0.026 for the first, 1.06 for the second.

First: U20G C29U
Second: U8G G67C G85C
The nonsense suppression of the first is higher: 1.12 for the first, at most 0.026 for the second.

First: U20G G67A
Second: G7U A9U A31U
The nonsense suppression of the first is higher: 0.0529 for the first, at most 0.026 for the second.

First: C3G G7C U55A
Second: C1G G61A U76C
The nonsense suppression of the first is lower: at most 0.026 for the first, 0.0371 for the second.

First: U58A G59A U63A G69C U70G
Second: U63C C75U
The nonsense suppression of the first is lower: at most 0.026 for the first, 1.1 for the second.

Compared with C29U G61A, A33U U71A is lower in nonsense suppression: 0.83 for the first, at most 0.026 for the second.

A9G A23G U70G A89G and G6A U8G cannot be ordered by nonsense suppression: at most 0.026 for the first, at most 0.026 for the second.

First: U2G U8A C12A A30G G59U G88C
Second: U21A G61U
The nonsense suppression of the first is lower: at most 0.026 for the first, 0.791 for the second.

First: C3U G78A
Second: C3U C12U
The nonsense suppression of the first is higher: 0.0608 for the first, 0.039 for the second.

Going from A31G C75U to C1U C56A U76C, the nonsense suppression falls from 1.05 to at most 0.026.

Going from A60U to A14U G25U A30C G65C, the nonsense suppression falls from 0.984 to at most 0.026.

G19C G67C and G61A C68U G69A G73A cannot be ordered by nonsense suppression: at most 0.026 for the first, at most 0.026 for the second.

Compared with C68U U70C, A13C C64U is higher in nonsense suppression: 0.0321 for the first, 0.0428 for the second.

Compared with U16G A31G, G59C G85A is lower in nonsense suppression: 1.15 for the first, 0.114 for the second.

C56A U63G and C1U G18A U21G C27U cannot be ordered by nonsense suppression: at most 0.026 for the first, at most 0.026 for the second.

First: A13U U16A
Second: U76C C81U
The nonsense suppression of the first is higher: 0.837 for the first, 0.0575 for the second.

C3U A23U A30C and U16A G19C U70G C72G cannot be ordered by nonsense suppression: at most 0.026 for the first, at most 0.026 for the second.

Compared with U16A, C5G G25A A89G is lower in nonsense suppression: 1 for the first, at most 0.026 for the second.

U20G A23U G88U and G19U U55G cannot be ordered by nonsense suppression: at most 0.026 for the first, at most 0.026 for the second.

Compared with A30U A31U, G10A G78U is lower in nonsense suppression: 0.035 for the first, 0.0324 for the second.

G25A C75G G78A and C11G A31U cannot be ordered by nonsense suppression: at most 0.026 for the first, at most 0.026 for the second.

G18A G25U C27U G67C and A9G A13C C34G U63A C81G G84A G86U cannot be ordered by nonsense suppression: at most 0.026 for the first, at most 0.026 for the second.

Compared with G7C G10A C68G, A13U G78U is higher in nonsense suppression: at most 0.026 for the first, 0.236 for the second.

Compared with U17C U55C, G67U C79G is higher in nonsense suppression: 0.444 for the first, 0.768 for the second.

C12A G32C U57G and C11A C12A U17G U22G G66A U76C A89C cannot be ordered by nonsense suppression: at most 0.026 for the first, at most 0.026 for the second.

A24C G26A A30U C80G C81G and A9U U57G G65C cannot be ordered by nonsense suppression: at most 0.026 for the first, at most 0.026 for the second.

Going from A13C U63A to A62G C83A, the nonsense suppression falls from 1.17 to at most 0.026.

Going from G61C G88U to G26A U70A, the nonsense suppression falls from 0.0792 to at most 0.026.

Compared with U4C A13C A24U, G10C G26U G86A G88A is lower in nonsense suppression: 0.488 for the first, at most 0.026 for the second.

Going from C27G A31G A54U U70C G84A to A60G U63A, the nonsense suppression rises from at most 0.026 to 0.163.

Going from G7A G10U U20A U35G U57G U63C to U20C U22C A54U, the nonsense suppression rises from at most 0.026 to 0.412.

U17G A54G U55G and C3A U57A C80U A89U cannot be ordered by nonsense suppression: at most 0.026 for the first, at most 0.026 for the second.

First: C12U G85U
Second: A60G
The nonsense suppression of the first is lower: 0.0919 for the first, 1.14 for the second.

Compared with U76A G85U, G19U C29A G59A is lower in nonsense suppression: 0.0588 for the first, at most 0.026 for the second.

Compared with U2A G73A, C79U is higher in nonsense suppression: 0.0508 for the first, 0.879 for the second.

Going from U57A G84U to A31G G67C G85A, the nonsense suppression falls from 0.0408 to at most 0.026.
